ChEMBL document CHEMBL4613307, “Sigma Receptor Ligands Carrying a Nitric Oxide Donor Nitrate Moiety: Synthesis, In Silico, and Biological Evaluation” (ACS Med Chem Lett, 2020)
pIC50, pKi: −log10 of the molar value. The source made the active and inactive calls. No cut-off for these calls is given here.

What was measured:
[1] = target: Sigma non-opioid intracellular receptor 1 (Cavia porcellus, UniProt Q60492); assay: Displacement of [3H]-(+)-pentazocine from sigma1 receptor in guinea pig brain membranes incubated for 1 hr by liquid scintillation counting method; type: cell membranes, Membrane
Summary of the method: (§1)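 Radioligand binding at σ1 and σ2 receptors, with [3H]DTG as the σ2 radioligand. Ki given as mean ± SD of at least two experiments run in triplicate.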

[2] = target: T1, Sigma intracellular receptor 2 (Homo sapiens, UniProt Q5BJF2); assay: Displacement of [3H]-di-o-tolylguanidine from sigma2 receptor (unknown origin) incubated for 1 hr in presence of (+)SKF10047 by liquid scintillation counting method; summary of the method: as §1
MCF7 [3] = assay: Cytotoxicity against human MCF7 cells assessed as reduction in cell viability at 100 uM after 24 hrs by MTT assay relative to control; type: functional
[4] = target: Sigma non-opioid intracellular receptor 1 (Cavia porcellus) (UniProt Q60492); assay: Displacement of [3H]-(+)-pentazocine from sigma1 receptor in guinea pig brain membranes at 10 uM incubated for 1 hr by liquid scintillation counting method relative to control; type: cell membranes; details: Membrane
[5] = target: T1, Sigma intracellular receptor 2; assay: Displacement of [3H]-di-o-tolylguanidine from sigma2 receptor (unknown origin) at 10 uM incubated for 1 hr in presence of (+)SKF10047 by liquid scintillation counting method relative to control
MCF7 [6] = assay: Cytotoxicity against human MCF7 cells assessed as reduction in cell viability after 24 hrs by MTT assay; type: functional, cell-based; details: MCF7, 24 h
Summary of the method: (§2)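 MTT viability assay in Caco-2, MCF-7 and HFF-1 cells; top tested concentration 100 μM. IC50 given as mean ± SD of at least two experiments run in quadruplicate.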

[7] = Drug metabolism in Tris-HCl buffer assessed as amount of nitrite released at 100 uM and 37 degree C after 30 mins in presence of nitrate reductase and NADPH by Griess reagent based spectrophotometric analysis; type: physicochemical; details: 0.5 h
Summary of the method: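 Test agents at 100 μM incubated in Tris-HCl buffer at 37 °C for 30 min; total nitrite measured with Griess reagent.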

HFF-1 [8] = assay: Cytotoxicity against human HFF1 cells assessed as reduction in cell viability at 100 uM after 24 hrs by MTT assay relative to control; type: cell-based; details: hff-1, 24 h
Caco-2 [9] = assay: Cytotoxicity against human Caco2 cells assessed as reduction in cell viability at 100 uM after 24 hrs by MTT assay relative to control; type: functional
HFF-1 [10] = assay: Cytotoxicity against human HFF1 cells assessed as reduction in cell viability after 24 hrs by MTT assay; type: cell-based; details: HFF-1, 24 h; summary of the method: as §2
Caco-2 [11] = assay: Cytotoxicity against human Caco2 cells assessed as reduction in cell viability after 24 hrs by MTT assay; type: functional, cell-based; details: Caco-2, 24 h; summary of the method: as §2
MCF7 [12] = assay: Cytotoxicity against human MCF7 cells assessed as restoration of cell viability loss at IC50 after 24 hrs in presence of AC927 by MTT assay; type: functional, cell-based
Summary of the method: (§3)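 MCF-7 cells given the test agent at its viability-reducing concentration together with 1 μM σ1 agonist (+)-pentazocine or 1 μM σ2 antagonist 1-phenethylpiperidine (AC927); viability read by MTT.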

MCF7 [13] = assay: Cytotoxicity against human MCF7 cells assessed as restoration of cell viability loss at IC50 after 24 hrs in presence of PTZ by MTT assay; type: functional, cell-based; summary of the method: as §3

Sequence of Sigma non-opioid intracellular receptor 1 (Cavia porcellus) (Q60492 whole entry): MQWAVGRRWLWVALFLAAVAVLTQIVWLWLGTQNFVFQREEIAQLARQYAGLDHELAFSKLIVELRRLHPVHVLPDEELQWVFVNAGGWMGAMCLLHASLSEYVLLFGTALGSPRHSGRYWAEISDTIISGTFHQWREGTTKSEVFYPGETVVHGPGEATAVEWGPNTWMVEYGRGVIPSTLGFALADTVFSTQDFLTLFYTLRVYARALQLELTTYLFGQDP
Sequence of Sigma non-opioid intracellular receptor 1 (Q60492 whole entry): as above
T1 sequence (Q5BJF2 whole entry): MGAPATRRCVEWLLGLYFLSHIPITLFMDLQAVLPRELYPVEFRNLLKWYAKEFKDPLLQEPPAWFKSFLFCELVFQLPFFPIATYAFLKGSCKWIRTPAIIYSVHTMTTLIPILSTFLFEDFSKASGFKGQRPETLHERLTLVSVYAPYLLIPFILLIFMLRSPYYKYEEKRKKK

SMILES	pKi [1]	pKi [2]	Activity (MCF7 [3]) [%]	pIC50 (MCF7 [6])	other results
O=C(NCCN1CCC(Cc2ccccc2)CC1)c1ccc(CO[N+](=O)[O-])cc1	7.05	5.57			
O=C(O)c1ccc(CO)cc1	< 5.00	< 5.00	<50	< 4.00	inhibition [4]: < 50%; inhibition [5]: < 50%
O=C(NCCCN1CCC(Cc2ccccc2)CC1)c1ccc(CO[N+](=O)[O-])cc1	6.84	6.64			
O=C(NC1CCN(Cc2ccccc2)CC1)c1cccc(CO[N+](=O)[O-])c1	7.62	7.72			
Cc1ccc(C(=O)O)cc1 [4-METHYLBENZOIC ACID]	< 5.00	< 5.00	<50	< 4.00	inhibition [4]: < 50%; inhibition [5]: < 50%
O=C(Cc1cccc(CO[N+](=O)[O-])c1)NC1CCN(Cc2ccccc2)CC1	7.72	6.49	<50	< 4.00	Drug metabolism [7]: 1.3 µM; Activity (HFF-1 [8]): < 50%; Activity (Caco-2 [9]): <50%; pIC50 (HFF-1 [10]): < 4.00; pIC50 (Caco-2 [11]): < 4.00
O=C(NCCCCN1CCC(Cc2ccccc2)CC1)c1cccc(CO[N+](=O)[O-])c1	6.83	7.12			
O=C(NC1CCN(Cc2ccccc2)CC1)c1ccc(CO[N+](=O)[O-])cc1	7.66	6.57	<50	< 4.00	Drug metabolism [7]: 6.3 µM; Activity (HFF-1 [8]): < 50%; Activity (Caco-2 [9]): <50%; pIC50 (HFF-1 [10]): < 4.00; pIC50 (Caco-2 [11]): < 4.00
C[C@@H]1CCO[C@H]2Cn3cc(C(=O)NCc4ccc(F)cc4F)c(=O)c(O)c3C(=O)N12 [DOLUTEGRAVIR]		7.74			
O=C(NCCCCN1CCC(Cc2ccccc2)CC1)c1ccc(CO[N+](=O)[O-])cc1	6.60	7.05		4.59	Drug metabolism [7]: 13 µM; Activity (HFF-1 [8]): < 50%; Activity (MCF7 [12]): inactive; pIC50 (HFF-1 [10]): < 4.00; Activity (MCF7 [13]): inactive; pIC50 (Caco-2 [11]): 4.55
O=C(NCCCCCN1CCC(Cc2ccccc2)CC1)c1ccc(CO[N+](=O)[O-])cc1	7.03	7.15			
O=C(Cc1ccc(CO[N+](=O)[O-])cc1)NC1CCN(Cc2ccccc2)CC1	6.77	5.60			
O=C(NCCCCN1CCC(Cc2ccccc2)CC1)c1ccc(CO)cc1	6.15	5.59	<50	< 4.00	
O=C(NCCCN1CCC(Cc2ccccc2)CC1)c1cccc(CO[N+](=O)[O-])c1	7.19	7.03			
Cc1ccc(C(=O)NCCCCN2CCC(Cc3ccccc3)CC2)cc1	7.21	6.90	<50	4.06	
O=C(O)c1ccc(CO[N+](=O)[O-])cc1	< 5.00	< 5.00	<50	< 4.00	inhibition [4]: < 50%; inhibition [5]: < 50%
O=C(NCCN1CCC(Cc2ccccc2)CC1)c1cccc(CO[N+](=O)[O-])c1	7.31	6.48		4.44	Drug metabolism [7]: 13 µM; Activity (HFF-1 [8]): < 50%; pIC50 (HFF-1 [10]): < 4.00; pIC50 (Caco-2 [11]): 4.23
O=C(NCCCCCN1CCC(Cc2ccccc2)CC1)c1cccc(CO[N+](=O)[O-])c1	7.30	6.85			
COc1cccc2c1C(=O)c1c(O)c3c(c(O)c1C2=O)C[C@@](O)(C(=O)CO)C[C@@H]3O[C@H]1C[C@H](N)[C@H](O)[C@H](C)O1 [DOXORUBICIN]					Activity (HFF-1 [8]): < 50%; pIC50 (HFF-1 [10]): < 4.00; pIC50 (Caco-2 [11]): 4.68
